Where a name gives a salt, the structure may show the parent alone. Calls of active or inactive are those of the source. No cut-off for these calls is given here.
Assays:
[1] = system: THP-1; assay: Cytotoxicity against human THP1 cells assessed as growth inhibition at 50 uM after 48 hrs by sulforhodamine B assay; type: functional; details: THP-1, 48 h, read-out: GI
Method in brief: (§1)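 Single-point SRB screen at 50 µM. Cells were seeded and grown 24 h at 37°C in a CO2 incubator, then exposed to compound in complete medium for 48 h. Cells were fixed with 50% TCA for 1 h at 4°C, water-washed, and stained with 0.4% SRB in 1% acetic acid for 30 min. After 1% TCA washes, dye was dissolved in Tris-HCl (0.01 M, pH 10.4) and OD read at 540 nm.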

[2] = system: THP-1; assay: Cytotoxicity against human THP1 cells assessed as growth inhibition after 48 hrs by sulforhodamine B assay; type: functional, cell-based; details: THP-1, 48 h
Method in brief: (§2)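 SRB growth assay with compound dilutions over several concentrations. Cells were pre-grown 24 h at 37°C in a CO2 incubator, then exposed for 48 h. Cells were fixed with 50% TCA (1 h, 4°C) and stained with 0.4% SRB in 1% acetic acid for 30 min. Bound dye was solubilised in 0.01 M Tris-HCl (pH 10.4) and read at 540 nm. Percent inhibition versus untreated (blank-subtracted) was used to calculate IC50.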

[3] = system: COLO 205; assay: Cytotoxicity against human COLO205 cells assessed as growth inhibition at 50 uM after 48 hrs by sulforhodamine B assay; type: functional; details: COLO 205, 48 h, read-out: GI; method in brief: as §1
[4] = system: COLO 205; assay: Cytotoxicity against human COLO205 cells assessed as growth inhibition after 48 hrs by sulforhodamine B assay; type: functional, cell-based; details: COLO 205, 48 h; method in brief: as §2
[5] = target: Tubulin; assay: Inhibition of tubulin (unknown origin) polymerization after 1 hr by spectrophotometry; type: protein-complex assay, Homo sapiens
Method in brief: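 Kit tubulin (10 mg in 1 mL general tubulin buffer plus 10 µL of 100 mM GTP) was held at 4°C. Compounds came from a 100 µM DMSO stock diluted to 50, 25 and 10 µM (pre-assay dilutions). Compound was pre-warmed in plate wells 2 min at 37°C before adding tubulin diluted in polymerization buffer (general buffer, glycerol buffer, GTP).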

[6] = Cytotoxicity against human HCT116 cells assessed as growth inhibition after 48 hrs by sulforhodamine B assay; type: functional, cell-based; details: HCT-116, 48 h; method in brief: as §2
[7] = system: A549; assay: Cytotoxicity against human A549 cells assessed as growth inhibition at 50 uM after 48 hrs by sulforhodamine B assay; type: functional; details: for inhibition of growth at 50 µM: A549, 48 h, read-out: GI; method in brief: as §1
[8] = Cytotoxicity against human HCT116 cells assessed as growth inhibition at 50 uM after 48 hrs by sulforhodamine B assay; type: functional; details: HCT-116, 48 h, read-out: GI; method in brief: as §1
[9] = system: A549; assay: Cytotoxicity against human A549 cells assessed as growth inhibition at 1 uM after 48 hrs by sulforhodamine B assay; type: functional; details: A549, 48 h, read-out: GI
[10] = system: THP-1; assay: Disruption of microtubule organization in human THP1 cells at 1 uM after 48 hrs by immunofluorescence technique; type: cell-based
[11] = Cytotoxicity against human HCT116 cells assessed as growth inhibition at 1 uM after 48 hrs by sulforhodamine B assay; type: functional; details: HCT-116, 48 h, read-out: GI
[12] = system: COLO 205; assay: Cytotoxicity against human COLO205 cells assessed as growth inhibition at 1 uM after 48 hrs by sulforhodamine B assay; type: functional; details: COLO 205, 48 h, read-out: GI
[13] = system: THP-1; assay: Cytotoxicity against human THP1 cells assessed as growth inhibition at 1 uM after 48 hrs by sulforhodamine B assay; type: functional; details: THP-1, 48 h, read-out: GI
[14] = system: THP-1; assay: Disruption of microtubule organization in human THP1 cells at 5 uM after 48 hrs by immunofluorescence technique; type: cell-based
Method in brief: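 THP-1 cells were exposed to 1 µM paclitaxel or 5 µM test agent for 48 h, alongside untreated controls. Microtubules and unassembled tubulin were immunostained (green) and DNA was stained with DAPI. Microtubule organisation was examined by confocal microscopy.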

SMILES	inhibition of growth at 50 µM [1] [%]	IC50 [2] [µM]	inhibition of growth at 50 µM [3] [%]	IC50 [4] [µM]	IC50 [5] [µM]	IC50 [6] [µM]	growth inhibition (GI) [7]	inhibition of growth at 50 µM [8] [%]	inhibition of growth at 1 µM [9] [%]	Activity [10]	inhibition of growth at 50 µM [7] [%]	inhibition of growth at 1 µM [11] [%]	inhibition of growth at 1 µM [12] [%]	inhibition of growth at 1 µM [13] [%]	Activity [14]
CC(=O)n1c2ccccc2c2cc(-c3ccc4ccccc4c3)nnc21	89	2.41	82	5.76	8.91	4.44	inactive	81							
CC(=O)O[C@H]1C(=O)[C@@]2(C)[C@H]([C@H](OC(=O)c3ccccc3)[C@]3(O)C[C@H](OC(=O)[C@H](O)[C@@H](NC(=O)c4ccccc4)c4ccccc4)C(C)=C1C3(C)C)[C@]1(OC(C)=O)CO[C@@H]1C[C@@H]2O [PACLITAXEL]									70	Active					
CC(=O)n1c2ccccc2c2cc(-c3cccc4ccccc34)nnc21	89	2.39	83	5.74	8.97	4.36	inactive	80							
COc1ccc(-c2cc3c4ccccc4n(C(C)=O)c3nn2)cc1OC	90	2.33	82	5.69	4.92	4.4		80			12				
COc1cccc2c1C(=O)c1c(O)c3c(c(O)c1C2=O)C[C@@](O)(C(=O)CO)C[C@@H]3O[C@H]1C[C@H](N)[C@H](O)[C@H](C)O1 [DOXORUBICIN HYDROCHLORIDE]												66	72	71	
COc1cc(-c2cc3c4c(Cl)cccc4n(C(C)=O)c3nn2)cc(OC)c1OC	77	13.4	59	17		15.7	inactive	66							
CC(=O)n1c2cccc(Cl)c2c2cc(-c3ccc4ccccc4c3)nnc21	68	14	41	17.6		16.2		45			19				
COc1cc(-c2cc3c4ccccc4n(C(C)=O)c3nn2)cc(OC)c1OC	99	1.13	89	4.15	2.41	2.89		86			20				Active
CC(=O)n1c2ccccc2c2cc(-c3cccs3)nnc21	76	4.31	69	7.15		6.17		71			10				
